Values after ≈ are worked out from the molar mass of the structure shown.

Common to all, as to type: functional
Experiment [1] relates to Staphylococcus aureus. The experiment in a line: Antimicrobial activity against methicillin-susceptible Staphylococcus aureus ATCC 25923 after 18 hrs by broth microdilution method. Particulars: ATCC 25923, 18 h.
For experiment [2], the system named is Staphylococcus aureus. The experiment is described as follows: Antimicrobial activity against methicillin-susceptible Staphylococcus aureus ATCC 6538 after 18 hrs by broth microdilution method. Particulars: ATCC 6538, 18 h.
Experiment [3] concerns Staphylococcus aureus. The experiment is described as follows: Antimicrobial activity against Staphylococcus aureus Microbank 14001 after 18 hrs by broth microdilution method. Particulars: Microbank 14001, 18 h.
The subject of experiment [4] is Staphylococcus epidermidis. The experiment in a line: Antimicrobial activity against Staphylococcus epidermidis ATCC 12228 after 18 hrs by broth microdilution method. The note with it: ATCC 12228, 18 h.
For experiment [5], the system named is Bacillus subtilis. The experiment in a line: Antimicrobial activity against Bacillus subtilis […] after 18 hrs by broth microdilution method.
The test system of experiment [6] is Bacillus cereus. The experiment is described as follows: Antimicrobial activity against Bacillus cereus ATCC 10876 after 18 hrs by broth microdilution method. Particulars: ATCC 10876, 18 h.
In experiment [7] the test system is Micrococcus luteus. The experiment is described as follows: Antimicrobial activity against Micrococcus luteus ATCC 10240 after 18 hrs by broth microdilution method. Particulars: ATCC 10240, 18 h.
Experiment [8] concerns Staphylococcus aureus. The experiment in a line: Ratio of MBC for methicillin-susceptible Staphylococcus aureus ATCC 25923 to MIC for methicillin-susceptible Staphylococcus aureus ATCC 25923. In short, it runs like this: (§1)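 MBC taken as lowest concentration giving >99.9% CFU reduction of the initial inoculum; value is MBC divided by MIC for the same strain.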
Experiment [9] relates to Staphylococcus aureus. The experiment is described as follows: Ratio of MBC for methicillin-susceptible Staphylococcus aureus ATCC 6538 to MIC for methicillin-susceptible Staphylococcus aureus ATCC 6538. In short, it runs like this:
as §1

Experiment [10] deals with Staphylococcus aureus. The experiment in a line: Ratio of MBC for Staphylococcus aureus Microbank 14001 to MIC for Staphylococcus aureus Microbank 14001. In short, it runs like this: as §1
The subject of experiment [11] is Escherichia coli. The experiment in a line: Antimicrobial activity against Escherichia coli ATCC 25922 after 18 hrs by broth microdilution method. Particulars: ATCC 25922, 18 h.
Experiment [12] relates to Klebsiella pneumoniae. The experiment is described as follows: Antimicrobial activity against Klebsiella pneumoniae ATCC 13883 after 18 hrs by broth microdilution method. Particulars: ATCC 13883, 18 h.
In experiment [13] the test system is Proteus mirabilis. The experiment is described as follows: Antimicrobial activity against Proteus mirabilis ATCC 12453 after 18 hrs by broth microdilution method. The note with it: ATCC 12453, 18 h.
Experiment [14] deals with Pseudomonas aeruginosa. The experiment in a line: Antimicrobial activity against Pseudomonas aeruginosa ATCC 9027 after 18 hrs by broth microdilution method. The note with it: ATCC 9027, 18 h.

For `O=C(O)c1cn(C2CC2)c2cc(N3CCN(Cn4nc(-c5ccccc5O)n(-c5ccccc5)c4=S)CC3)c(F)cc2c1=O`, the MIC in experiment [1] was found to be 0.8 µM (≈ 0.49 µg/mL); in experiment [2] it was 0.39 µM (≈ 0.239 µg/mL); in [3], 0.19 µM (≈ 0.116 µg/mL); in [4], 0.098 µM (≈ 0.06 µg/mL); in experiment [5] it was 0.39 µM (≈ 0.239 µg/mL); in [6], 0.098 µM (≈ 0.06 µg/mL). Also, the MIC was 1.59 µM (≈ 0.974 µg/mL) in experiment [7]; 0.012 µM (≈ 0.00735 µg/mL) in experiment [11]; 0.049 µM (≈ 0.03 µg/mL) in [12]; 0.024 µM (≈ 0.0147 µg/mL) in experiment [13]; 0.39 µM (≈ 0.239 µg/mL) in experiment [14]. Besides, the Ratio result in experiment [8], in experiment [9] and in experiment [10] was “<=4” in each case.
For `O=C(O)c1cn(C2CC2)c2cc(N3CCN(Cn4nc(-c5ccccc5O)n(-c5ccc(F)cc5)c4=S)CC3)c(F)cc2c1=O`, the minimum inhibitory concentration (MIC) turned out to be 1.55 µM (≈ 0.978 µg/mL) in experiment [1]; 0.38 µM (≈ 0.24 µg/mL) in experiment [2]; 0.19 µM (≈ 0.12 µg/mL) in experiment [3]; 0.38 µM (≈ 0.24 µg/mL) in experiment [4]; 0.19 µM (≈ 0.12 µg/mL) in [5]; 0.19 µM (≈ 0.12 µg/mL) in experiment [6]. For the same compound, the minimal inhibitory concentration (MIC) in [7] was 3.09 µM (≈ 1.95 µg/mL); in experiment [11], 0.011 µM (≈ 0.00694 µg/mL); in [12], 0.048 µM (≈ 0.0303 µg/mL); in [13] it was 0.024 µM (≈ 0.0151 µg/mL); in experiment [14] it was 0.095 µM (≈ 0.0599 µg/mL). Further, the Ratio entry in experiment [8], in experiment [9] and in experiment [10] was “<=4” each time.
`O=C(O)c1cn(C2CC2)c2cc(N3CCN(Cn4nc(-c5ccccc5O)n(-c5ccc(Cl)cc5)c4=S)CC3)c(F)cc2c1=O`: the MIC in experiment [1] came out at 0.76 µM (≈ 0.492 µg/mL); in experiment [2], 0.18 µM (≈ 0.116 µg/mL); in experiment [3], 0.093 µM (≈ 0.0602 µg/mL); in experiment [4], 0.18 µM (≈ 0.116 µg/mL); in experiment [5] it was 0.093 µM (≈ 0.0602 µg/mL); in experiment [6] it was 0.18 µM (≈ 0.116 µg/mL). Moreover, the MIC in [7] came out at 1.51 µM (≈ 0.977 µg/mL); in experiment [11] it was 0.011 µM (≈ 0.00712 µg/mL); in experiment [12], 0.023 µM (≈ 0.0149 µg/mL); in experiment [13], 0.011 µM (≈ 0.00712 µg/mL); in experiment [14], 0.37 µM (≈ 0.239 µg/mL). The Ratio result in experiment [8], in [9] and in [10] was “<=4” in each case.
With `O=C(O)c1cn(C2CC2)c2cc(N3CCN(Cn4nc(-c5ccccc5O)n(Cc5ccc(Cl)cc5)c4=S)CC3)c(F)cc2c1=O`, the MIC was found to be 0.74 µM (≈ 0.489 µg/mL) in experiment [1]; 0.18 µM (≈ 0.119 µg/mL) in [2]; 0.36 µM (≈ 0.238 µg/mL) in experiment [3]; 0.091 µM (≈ 0.0602 µg/mL) in [4]; 0.045 µM (≈ 0.0298 µg/mL) in [5]; 0.091 µM (≈ 0.0602 µg/mL) in experiment [6]. The MIC worked out at 1.48 µM (≈ 0.979 µg/mL) in [7]; 0.023 µM (≈ 0.0152 µg/mL) in experiment [11]; 0.023 µM (≈ 0.0152 µg/mL) in [12]; 0.046 µM (≈ 0.0304 µg/mL) in experiment [13]; 0.36 µM (≈ 0.238 µg/mL) in experiment [14]. Further, the Ratio entry in experiment [8], in experiment [9] and in experiment [10] was “<=4” throughout.
As for `COc1ccc(-n2c(-c3ccccc3O)nn(CN3CCN(c4cc5c(cc4F)c(=O)c(C(=O)O)cn5C4CC4)CC3)c2=S)cc1`, the MIC in experiment [1] worked out at 0.76 µM (≈ 0.488 µg/mL); in experiment [2], 0.37 µM (≈ 0.238 µg/mL); in experiment [3], 0.18 µM (≈ 0.116 µg/mL); in experiment [4], 0.093 µM (≈ 0.0598 µg/mL); in [5], 0.093 µM (≈ 0.0598 µg/mL); in [6] it was 0.37 µM (≈ 0.238 µg/mL). In addition, the MIC in experiment [7] is 1.52 µM (≈ 0.977 µg/mL); in experiment [11], 0.011 µM (≈ 0.00707 µg/mL); in experiment [12], 0.047 µM (≈ 0.0302 µg/mL); in experiment [13] it was 0.047 µM (≈ 0.0302 µg/mL); in experiment [14], 0.76 µM (≈ 0.488 µg/mL). In addition, the Ratio entry in experiment [8], in experiment [9] and in experiment [10] was “<=4” in each case.
As for `O=C(O)c1cn(C2CC2)c2cc(N3CCN(Cn4nc(-c5cccc(O)c5)n(Cc5ccccc5)c4=S)CC3)c(F)cc2c1=O`, the MIC amounted to 0.38 µM (≈ 0.238 µg/mL) in [1]; 0.19 µM (≈ 0.119 µg/mL) in [2]; 0.19 µM (≈ 0.119 µg/mL) in [3]; 0.096 µM (≈ 0.0602 µg/mL) in [4]; 0.048 µM (≈ 0.0301 µg/mL) in experiment [5]; 0.096 µM (≈ 0.0602 µg/mL) in experiment [6]. Moreover, the MIC came out at 1.56 µM (≈ 0.978 µg/mL) in experiment [7]; 0.006 µM (≈ 0.00376 µg/mL) in [11]; 0.048 µM (≈ 0.0301 µg/mL) in experiment [12]; 0.012 µM (≈ 0.00752 µg/mL) in experiment [13]; 0.19 µM (≈ 0.119 µg/mL) in experiment [14]. For the same compound, the Ratio result in experiment [8], in experiment [9] and in experiment [10] was “<=4” in each case.
Consider `O=C(O)c1cn(C2CC2)c2cc(N3CCN(Cn4nc(-c5cccc(O)c5)n(-c5ccc(F)cc5)c4=S)CC3)c(F)cc2c1=O`, for which the MIC in experiment [1] was 0.76 µM (≈ 0.479 µg/mL); in experiment [2], 0.38 µM (≈ 0.24 µg/mL); in [3] it was 0.38 µM (≈ 0.24 µg/mL); in [4], 0.19 µM (≈ 0.12 µg/mL); in experiment [5], 0.095 µM (≈ 0.0599 µg/mL); in experiment [6], 0.19 µM (≈ 0.12 µg/mL). For the same compound, the MIC in experiment [7] is 1.55 µM (≈ 0.978 µg/mL); in [11], 0.012 µM (≈ 0.00757 µg/mL); in experiment [12] it was 0.048 µM (≈ 0.0303 µg/mL); in experiment [13] it was 0.024 µM (≈ 0.0151 µg/mL); in experiment [14], 0.38 µM (≈ 0.24 µg/mL). The Ratio entry in [8], in experiment [9] and in experiment [10] was “<=4” each time.

These data come from ChEMBL document CHEMBL3421560, “Search for factors affecting antibacterial activity and toxicity of 1,2,4-triazole-ciprofloxacin hybrids” (Eur J Med Chem, 2015).
